Data taken from ChEMBL document CHEMBL2346654, “Discovery of biological evaluation of pyrazole/imidazole amides as mGlu5 receptor negative allosteric modulators” (Bioorg Med Chem Lett, 2013).
Calls of active or inactive are those of the source. No cut-off for these calls is given here.

What was measured:
Mus musculus [1] = test: Antidepressant activity in ICR mouse assessed as decrease in immobility time at 50 mg/kg, po administered 1 hr before test measured for 4 mins following training for 2 mins by forced swimming test; format: functional; set-up: scale not given: the % may be the effect or the level left
Outline: (§1)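 Mouse forced swim test: ICR mice dosed orally 1 h before testing; 2 min training, then immobility duration recorded over 4 min. Activity expressed as % decrease in immobility duration. Mean ± SEM, n = 8; Dunnett's multiple comparisons after one-way ANOVA (p < 0.05).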

[2] = Half life in rat liver microsomes; details: liver microsomes
[3] = Half life in human liver microsomes; details: liver microsomes
[4] = Half life in mouse liver microsomes; details: liver microsomes
[5] = molecular target: Sodium-dependent noradrenaline transporter (Homo sapiens) (UniProt P23975); test: Inhibition of NET (unknown origin) at 10 uM
[6] = molecular target: Sodium-dependent serotonin transporter (Homo sapiens) (UniProt P31645); test: Inhibition of SERT (unknown origin) at 10 uM
Chain of Sodium-dependent serotonin transporter (Homo sapiens) (P31645 whole entry, looked up): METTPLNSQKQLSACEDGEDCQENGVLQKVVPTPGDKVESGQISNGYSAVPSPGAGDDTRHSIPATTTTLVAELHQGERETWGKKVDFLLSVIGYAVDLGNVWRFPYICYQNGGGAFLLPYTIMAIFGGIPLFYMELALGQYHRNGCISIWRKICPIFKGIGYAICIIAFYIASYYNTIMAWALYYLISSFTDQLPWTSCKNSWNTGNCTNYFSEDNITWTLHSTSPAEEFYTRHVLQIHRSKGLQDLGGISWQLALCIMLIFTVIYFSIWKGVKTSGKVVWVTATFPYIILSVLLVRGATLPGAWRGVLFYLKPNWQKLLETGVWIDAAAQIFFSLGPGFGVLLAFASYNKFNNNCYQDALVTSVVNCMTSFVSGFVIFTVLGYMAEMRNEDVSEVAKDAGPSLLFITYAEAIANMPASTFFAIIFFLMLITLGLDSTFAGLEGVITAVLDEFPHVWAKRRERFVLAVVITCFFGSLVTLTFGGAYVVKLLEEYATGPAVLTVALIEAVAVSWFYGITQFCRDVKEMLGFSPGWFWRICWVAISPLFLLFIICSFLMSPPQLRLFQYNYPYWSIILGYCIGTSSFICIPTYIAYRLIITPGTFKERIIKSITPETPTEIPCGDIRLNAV

[7] = molecular target: 5-hydroxytryptamine receptor 2C (Homo sapiens) (UniProt P28335); test: Inhibition of 5-HT2C receptor (unknown origin) at 10 uM
Chain of 5-hydroxytryptamine receptor 2C (Homo sapiens) (P28335 whole entry): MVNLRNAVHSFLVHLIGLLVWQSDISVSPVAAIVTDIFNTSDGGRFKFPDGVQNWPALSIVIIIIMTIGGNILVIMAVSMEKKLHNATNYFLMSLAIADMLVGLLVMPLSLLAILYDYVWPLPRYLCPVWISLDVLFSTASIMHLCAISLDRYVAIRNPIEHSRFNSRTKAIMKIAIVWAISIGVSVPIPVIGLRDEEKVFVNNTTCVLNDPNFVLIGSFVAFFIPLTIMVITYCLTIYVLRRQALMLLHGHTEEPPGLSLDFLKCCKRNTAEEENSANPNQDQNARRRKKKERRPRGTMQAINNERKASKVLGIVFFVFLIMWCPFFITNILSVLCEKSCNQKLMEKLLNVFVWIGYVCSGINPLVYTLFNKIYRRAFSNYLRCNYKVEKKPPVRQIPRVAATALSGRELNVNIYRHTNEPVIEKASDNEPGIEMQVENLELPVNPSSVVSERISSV

[8] = molecular target: Sodium-dependent dopamine transporter (Homo sapiens) (UniProt Q01959); test: Inhibition of DAT (unknown origin) at 10 uM
[9] = molecular target: Muscarinic acetylcholine receptor M2 (Homo sapiens) (UniProt P08172); test: Inhibition of muscarinic M2 receptor (unknown origin) at 10 uM
[10] = molecular target: Histamine H1 receptor (Homo sapiens) (UniProt P35367); test: Inhibition of histamine H1 receptor (unknown origin) at 10 uM
Chain of Histamine H1 receptor (Homo sapiens) (P35367 whole entry): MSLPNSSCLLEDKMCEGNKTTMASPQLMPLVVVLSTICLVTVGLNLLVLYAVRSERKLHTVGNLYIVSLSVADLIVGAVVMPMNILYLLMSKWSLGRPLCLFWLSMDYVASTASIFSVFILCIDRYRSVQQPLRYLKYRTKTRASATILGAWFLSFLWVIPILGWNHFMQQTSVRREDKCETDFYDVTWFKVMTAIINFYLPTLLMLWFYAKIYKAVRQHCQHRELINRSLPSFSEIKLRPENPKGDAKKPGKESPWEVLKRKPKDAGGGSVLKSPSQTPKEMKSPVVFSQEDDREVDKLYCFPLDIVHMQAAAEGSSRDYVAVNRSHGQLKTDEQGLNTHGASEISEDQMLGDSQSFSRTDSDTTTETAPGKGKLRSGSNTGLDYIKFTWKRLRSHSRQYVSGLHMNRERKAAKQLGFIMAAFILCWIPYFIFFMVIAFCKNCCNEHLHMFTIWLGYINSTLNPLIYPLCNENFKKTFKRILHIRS

[11] = molecular target: Muscarinic acetylcholine receptor M1 (Homo sapiens) (UniProt P11229); test: Inhibition of muscarinic M1 receptor (unknown origin) at 10 uM
Chain of Muscarinic acetylcholine receptor M1 (Homo sapiens) (P11229 whole entry): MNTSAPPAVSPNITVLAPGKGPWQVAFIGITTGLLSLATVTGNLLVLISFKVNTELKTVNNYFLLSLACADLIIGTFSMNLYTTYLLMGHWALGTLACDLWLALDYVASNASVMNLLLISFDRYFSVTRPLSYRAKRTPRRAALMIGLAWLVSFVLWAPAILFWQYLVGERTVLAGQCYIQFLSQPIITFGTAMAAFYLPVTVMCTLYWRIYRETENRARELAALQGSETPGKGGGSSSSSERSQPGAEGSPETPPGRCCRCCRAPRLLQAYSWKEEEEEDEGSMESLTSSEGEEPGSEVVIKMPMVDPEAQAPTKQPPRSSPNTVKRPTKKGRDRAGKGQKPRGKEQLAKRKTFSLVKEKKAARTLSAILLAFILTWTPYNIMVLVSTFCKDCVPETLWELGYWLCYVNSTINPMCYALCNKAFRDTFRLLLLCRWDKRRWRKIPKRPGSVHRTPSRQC

[12] = molecular target: Alpha-1D adrenergic receptor (Homo sapiens) (UniProt P25100); test: Inhibition of adrenergic alpha1D receptor (unknown origin) at 10 uM
Chain of Alpha-1D adrenergic receptor (Homo sapiens) (P25100 whole entry): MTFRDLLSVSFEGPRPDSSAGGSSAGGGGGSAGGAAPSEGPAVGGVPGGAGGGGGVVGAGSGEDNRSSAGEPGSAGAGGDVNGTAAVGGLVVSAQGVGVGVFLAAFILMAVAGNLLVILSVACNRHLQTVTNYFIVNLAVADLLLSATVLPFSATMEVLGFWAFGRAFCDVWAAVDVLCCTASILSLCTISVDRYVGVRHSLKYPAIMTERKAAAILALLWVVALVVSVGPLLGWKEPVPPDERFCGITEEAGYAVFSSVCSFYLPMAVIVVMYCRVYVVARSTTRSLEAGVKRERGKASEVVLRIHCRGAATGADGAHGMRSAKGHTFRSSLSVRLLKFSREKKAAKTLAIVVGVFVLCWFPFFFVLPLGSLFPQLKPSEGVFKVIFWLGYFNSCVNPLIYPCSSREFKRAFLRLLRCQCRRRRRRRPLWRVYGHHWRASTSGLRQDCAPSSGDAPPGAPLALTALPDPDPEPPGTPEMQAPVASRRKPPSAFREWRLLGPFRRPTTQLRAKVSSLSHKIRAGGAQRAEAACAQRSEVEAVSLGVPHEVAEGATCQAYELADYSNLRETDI

[13] = molecular target: Amine oxidase [flavin-containing] B (Homo sapiens, UniProt P27338); test: Inhibition of MAO-B (unknown origin) at 10 uM
Chain of Amine oxidase [flavin-containing] B (P27338 whole entry): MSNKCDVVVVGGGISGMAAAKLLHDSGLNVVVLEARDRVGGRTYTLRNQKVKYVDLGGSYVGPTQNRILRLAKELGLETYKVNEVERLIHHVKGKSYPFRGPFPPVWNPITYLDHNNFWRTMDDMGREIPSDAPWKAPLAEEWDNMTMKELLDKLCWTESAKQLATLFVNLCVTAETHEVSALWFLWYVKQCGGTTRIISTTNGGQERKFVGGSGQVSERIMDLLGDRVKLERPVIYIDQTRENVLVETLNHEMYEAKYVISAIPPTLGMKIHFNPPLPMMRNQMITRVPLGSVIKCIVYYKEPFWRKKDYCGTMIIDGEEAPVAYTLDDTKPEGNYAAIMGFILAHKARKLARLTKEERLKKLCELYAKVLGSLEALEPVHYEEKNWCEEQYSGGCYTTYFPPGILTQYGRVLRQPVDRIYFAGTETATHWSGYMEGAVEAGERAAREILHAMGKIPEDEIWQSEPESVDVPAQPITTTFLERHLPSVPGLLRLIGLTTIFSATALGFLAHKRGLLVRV

[14] = molecular target: Adenosine receptor A2a (Homo sapiens) (UniProt P29274); test: Inhibition of adenosine A2A receptor (unknown origin) at 10 uM
Chain of Adenosine receptor A2a (Homo sapiens) (P29274 whole entry): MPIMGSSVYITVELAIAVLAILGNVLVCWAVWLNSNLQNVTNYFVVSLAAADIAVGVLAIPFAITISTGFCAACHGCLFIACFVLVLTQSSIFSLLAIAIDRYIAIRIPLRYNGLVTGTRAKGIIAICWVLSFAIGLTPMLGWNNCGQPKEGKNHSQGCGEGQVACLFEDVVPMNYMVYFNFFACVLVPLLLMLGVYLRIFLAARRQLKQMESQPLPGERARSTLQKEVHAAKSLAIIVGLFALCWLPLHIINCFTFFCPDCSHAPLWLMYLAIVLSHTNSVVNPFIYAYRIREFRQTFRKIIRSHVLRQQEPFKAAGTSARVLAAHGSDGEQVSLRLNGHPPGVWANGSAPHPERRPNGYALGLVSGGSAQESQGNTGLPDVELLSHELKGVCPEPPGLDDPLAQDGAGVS

[15] = molecular target: Amine oxidase [flavin-containing] A (Homo sapiens, UniProt P21397); test: Inhibition of MAO-A (unknown origin) at 10 uM
[16] = Half life in rat plasma; format: ADME, cell-free
[17] = molecular target: Metabotropic glutamate receptor 5 (Homo sapiens, UniProt P41594); test: Negative allosteric modulation of human mGluR5 expressed in HEK293 cells assessed as calcium mobilization by FLIPR assay; format: functional, cell-based
Chain of Metabotropic glutamate receptor 5 (P41594 whole entry): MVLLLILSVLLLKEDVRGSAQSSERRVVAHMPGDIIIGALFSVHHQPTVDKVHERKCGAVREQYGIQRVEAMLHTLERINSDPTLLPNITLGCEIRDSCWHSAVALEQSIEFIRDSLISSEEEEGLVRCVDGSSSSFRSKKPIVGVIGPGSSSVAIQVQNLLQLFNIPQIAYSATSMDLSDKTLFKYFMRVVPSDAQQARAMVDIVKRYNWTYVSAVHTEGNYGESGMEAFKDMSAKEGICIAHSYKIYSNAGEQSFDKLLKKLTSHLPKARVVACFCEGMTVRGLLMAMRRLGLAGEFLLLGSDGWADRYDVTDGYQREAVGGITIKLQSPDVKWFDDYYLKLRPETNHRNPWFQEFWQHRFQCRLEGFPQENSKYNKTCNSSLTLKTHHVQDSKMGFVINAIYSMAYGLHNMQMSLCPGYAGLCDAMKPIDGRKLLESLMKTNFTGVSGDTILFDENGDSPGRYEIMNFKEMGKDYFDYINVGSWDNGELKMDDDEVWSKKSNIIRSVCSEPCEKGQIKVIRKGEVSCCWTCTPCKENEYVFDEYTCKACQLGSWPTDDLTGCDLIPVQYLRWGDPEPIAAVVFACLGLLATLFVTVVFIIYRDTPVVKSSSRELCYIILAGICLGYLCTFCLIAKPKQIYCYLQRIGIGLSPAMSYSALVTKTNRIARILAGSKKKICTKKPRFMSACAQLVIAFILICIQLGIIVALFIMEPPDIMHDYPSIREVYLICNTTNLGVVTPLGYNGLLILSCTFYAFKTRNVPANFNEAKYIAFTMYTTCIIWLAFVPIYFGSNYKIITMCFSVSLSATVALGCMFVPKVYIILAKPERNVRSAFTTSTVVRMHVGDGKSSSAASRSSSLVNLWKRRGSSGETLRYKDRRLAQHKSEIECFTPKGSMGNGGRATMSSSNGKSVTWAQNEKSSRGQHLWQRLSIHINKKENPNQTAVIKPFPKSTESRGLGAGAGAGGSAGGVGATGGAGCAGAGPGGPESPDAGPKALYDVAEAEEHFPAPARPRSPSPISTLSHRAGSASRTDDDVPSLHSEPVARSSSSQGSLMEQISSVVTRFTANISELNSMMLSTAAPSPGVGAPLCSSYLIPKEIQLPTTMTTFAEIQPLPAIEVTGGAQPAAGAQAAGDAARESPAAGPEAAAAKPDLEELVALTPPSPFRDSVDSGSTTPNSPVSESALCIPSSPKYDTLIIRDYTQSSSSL

Rattus norvegicus = test: Antidepressant activity in rat assessed as decrease in immobility time at 10 mg/kg, ip by forced swimming test; format: functional; set-up: scale not given: the % may be the effect or the level left; details: route intraperitoneal
Outline: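 Rat forced swim test with intraperitoneal dosing at 10 mg/kg. Read-out is % decrease in immobility duration. Dosing vehicle 5% DMSO + 5% Cremophore.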

[18] = Oral bioavailability in mouse; format: ADME, organism-based; details: in vivo
Outline: (§2)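 Oral bioavailability (F) determined in mice and rats. Dosing vehicle 5% DMSO + 5% Cremophore.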

[19] = Oral bioavailability in rat; format: ADME, organism-based; details: in vivo; outline: as §2
Mus musculus [20] = test: Toxicity in ICR mouse assessed as induction of locomotor activity at 1 to 30 mg/kg, ip; format: organism-based; set-up: dose 1-30 mg/kg, route intraperitoneal; details: in vivo
Outline: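 Locomotor activity tests in mice, run to separate antidepressant effect from hyperactivity. Compound given intraperitoneally over a dose range of 1 mg/kg to 30 mg/kg.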

Mus musculus [21] = test: Antidepressant activity in ICR mouse assessed as decrease in immobility time at 10 mg/kg, po administered 1 hr before test measured for 4 mins following training for 2 mins by forced swimming test; format: functional; set-up: scale not given: the % may be the effect or the level left; outline: as §1
Mus musculus [22] = test: Antidepressant activity in ip dosed ICR mouse assessed as decrease in immobility time administered 1 hr before test measured for 4 mins following training for 2 mins by forced swimming test

Work on Cc1cccc(NC(=O)c2nn(C)c(-c3ccccc3)c2C)n1 yielded an Activity (Mus musculus [1]) of 53.3%, a half-life [2] of 24 min and a half-life [3] of 66 min. For the same compound, the half-life [4] was 18 min, the inhibition [5] was 63% and the inhibition [6] was “inactive”. For the same compound, the inhibition [7] was 66%, the inhibition [8] was 60% and the inhibition [9] was “inactive”. The inhibition [10] was “inactive”, the inhibition [11] was “inactive” and the inhibition [12] was “inactive”. For the same compound, the “inhibition (INH)” value [13] was “Not Active”, the inhibition [14] was “inactive” and the “inhibition (INH)” value [15] was “Not Active”. It also gave a half-life [16] greater than 180 min and an IC50 [17] of 4.4 nM.
With Cc1cccc(NC(=O)c2nn(C)c(-c3ccc(F)cc3)c2C)n1 the Activity (Rattus norvegicus) was 10.9%, the bioavailability [18] was 31% and the bioavailability [19] was less than 2%. For the same compound, the Activity (Mus musculus [20]) was “Non-toxic”, the Activity (Mus musculus [21]) was 61.1% and the half-life [2] was 56 min. The half-life [3] was 82 min, the half-life [4] was 36 min and the IC50 [17] was 1.1 nM. For the same compound, the ED50 (Mus musculus [22]) was 1.1 mg/kg.
